Results taken from ChEMBL document CHEMBL4402598, “Design and Synthesis of Bitopic 2-Phenylcyclopropylmethylamine (PCPMA) Derivatives as Selective Dopamine D3 Receptor Ligands” (J Med Chem, 2020).
pIC50, pKi: −log10 of the molar value.

Key:
D(2) dopamine receptor = D(2) dopamine receptor (Homo sapiens, UniProt P14416); test: Displacement of [3H]-N-methylspiperone from recombinant human D2 receptor stably expressed in fibroblast cell membranes measured after 90 mins by microbeta scintillation counting method
Sequence of D(2) dopamine receptor (P14416 whole entry): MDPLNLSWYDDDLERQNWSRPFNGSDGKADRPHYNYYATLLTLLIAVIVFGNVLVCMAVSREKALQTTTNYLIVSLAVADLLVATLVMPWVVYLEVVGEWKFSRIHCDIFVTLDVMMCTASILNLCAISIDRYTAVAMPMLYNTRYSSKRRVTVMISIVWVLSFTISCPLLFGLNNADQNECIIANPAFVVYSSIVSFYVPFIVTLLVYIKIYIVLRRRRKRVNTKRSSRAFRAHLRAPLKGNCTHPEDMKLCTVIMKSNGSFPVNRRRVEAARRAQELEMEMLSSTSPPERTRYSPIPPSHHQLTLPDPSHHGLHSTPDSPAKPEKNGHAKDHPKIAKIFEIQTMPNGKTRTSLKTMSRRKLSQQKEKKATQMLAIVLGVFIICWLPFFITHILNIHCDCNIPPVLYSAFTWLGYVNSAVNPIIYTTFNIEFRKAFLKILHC

D(1B) dopamine receptor = D(1B) dopamine receptor (Homo sapiens, UniProt P21918); test: Displacement of [3H]-SCH23390 from recombinant human D5 receptor transiently expressed in HEKT cell membranes measured after 90 mins by microbeta scintillation counting method
Sequence of D(1B) dopamine receptor (P21918 whole entry): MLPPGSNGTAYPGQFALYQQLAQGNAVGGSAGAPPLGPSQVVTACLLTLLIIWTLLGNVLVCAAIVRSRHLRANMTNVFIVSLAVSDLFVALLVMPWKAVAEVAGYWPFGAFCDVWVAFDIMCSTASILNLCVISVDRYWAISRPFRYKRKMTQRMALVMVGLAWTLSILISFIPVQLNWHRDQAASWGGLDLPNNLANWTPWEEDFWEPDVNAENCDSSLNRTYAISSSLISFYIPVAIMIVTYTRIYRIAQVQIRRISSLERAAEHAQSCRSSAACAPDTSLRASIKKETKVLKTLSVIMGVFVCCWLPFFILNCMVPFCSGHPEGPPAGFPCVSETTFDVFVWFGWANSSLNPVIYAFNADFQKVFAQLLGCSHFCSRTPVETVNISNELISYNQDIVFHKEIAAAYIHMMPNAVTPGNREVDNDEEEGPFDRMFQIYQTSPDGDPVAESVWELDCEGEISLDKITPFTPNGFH

[1] = biological target: T1, 5-hydroxytryptamine receptor 2C (Homo sapiens, UniProt P28335); test: Displacement of [3H]-Mesulergine from recombinant human 5HT2C receptor expressed in HEKT cell membranes measured after 90 mins by microbeta scintillation counting method
T1 sequence (P28335 whole entry): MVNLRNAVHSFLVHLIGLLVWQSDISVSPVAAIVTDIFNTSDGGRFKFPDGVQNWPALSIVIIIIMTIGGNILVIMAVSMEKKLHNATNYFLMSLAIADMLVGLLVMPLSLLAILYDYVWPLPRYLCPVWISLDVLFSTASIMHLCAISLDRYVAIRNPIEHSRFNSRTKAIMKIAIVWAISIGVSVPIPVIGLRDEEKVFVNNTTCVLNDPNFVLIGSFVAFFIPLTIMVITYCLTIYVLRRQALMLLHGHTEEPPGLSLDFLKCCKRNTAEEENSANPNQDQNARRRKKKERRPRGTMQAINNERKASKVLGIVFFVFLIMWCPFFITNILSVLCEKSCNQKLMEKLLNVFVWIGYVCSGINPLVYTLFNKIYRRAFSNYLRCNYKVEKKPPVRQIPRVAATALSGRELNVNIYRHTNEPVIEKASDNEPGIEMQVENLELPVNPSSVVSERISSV

D(1A) dopamine receptor = D(1A) dopamine receptor (Homo sapiens, UniProt P21728); test: Displacement of [3H]-SCH23390 from recombinant human D1 receptor transiently expressed in HEKT cell membranes measured after 90 mins by microbeta scintillation counting method
Sequence of D(1A) dopamine receptor (P21728 whole entry): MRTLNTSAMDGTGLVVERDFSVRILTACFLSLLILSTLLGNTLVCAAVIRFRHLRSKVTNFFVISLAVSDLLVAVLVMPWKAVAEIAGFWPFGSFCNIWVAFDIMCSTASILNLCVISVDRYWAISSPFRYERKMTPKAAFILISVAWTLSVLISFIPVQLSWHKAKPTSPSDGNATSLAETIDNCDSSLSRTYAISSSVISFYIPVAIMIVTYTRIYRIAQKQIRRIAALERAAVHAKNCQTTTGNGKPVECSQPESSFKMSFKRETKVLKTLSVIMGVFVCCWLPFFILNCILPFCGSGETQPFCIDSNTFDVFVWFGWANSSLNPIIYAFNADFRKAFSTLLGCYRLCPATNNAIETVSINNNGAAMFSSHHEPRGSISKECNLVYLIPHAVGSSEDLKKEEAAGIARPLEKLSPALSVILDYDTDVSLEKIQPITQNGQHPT

[2] = biological target: T1, 5-hydroxytryptamine receptor 2C; test: Antagonist activity at human 5HT2C receptor stably expressed in HEK293 cells co-expressing Gq assessed as inhibition of 5-HT-induced calcium mobilization preincubated for 15 mins followed by 5-HT addition and measured at 1 sec interval for 60 secs by Fluo-4 calcium dye based FLIPR assay; format: functional, cell-based
Outline: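 5-HT2C stably transfected HEK293 cells, loaded with Fluo-4 Direct (HBSS, 20 mM HEPES pH 7.4, 2.5 mM probenecid; 50 min 37 °C, 10 min room temperature). Test compound added, then 5-HT (final 1 nM) 15 min later.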

[3] = biological target: 5-hydroxytryptamine receptor 2B (Homo sapiens, UniProt P41595); test: Agonist activity at 5HT2B receptor (unknown origin) expressed in HEK293 cells co-expressing Gq assessed as induction of calcium mobilization measured at 1 sec interval for 60 secs by Fluo-4 calcium dye based FLIPR assay; format: cell-based; details: hek293, 1 min
Sequence of 5-hydroxytryptamine receptor 2B (P41595 whole entry): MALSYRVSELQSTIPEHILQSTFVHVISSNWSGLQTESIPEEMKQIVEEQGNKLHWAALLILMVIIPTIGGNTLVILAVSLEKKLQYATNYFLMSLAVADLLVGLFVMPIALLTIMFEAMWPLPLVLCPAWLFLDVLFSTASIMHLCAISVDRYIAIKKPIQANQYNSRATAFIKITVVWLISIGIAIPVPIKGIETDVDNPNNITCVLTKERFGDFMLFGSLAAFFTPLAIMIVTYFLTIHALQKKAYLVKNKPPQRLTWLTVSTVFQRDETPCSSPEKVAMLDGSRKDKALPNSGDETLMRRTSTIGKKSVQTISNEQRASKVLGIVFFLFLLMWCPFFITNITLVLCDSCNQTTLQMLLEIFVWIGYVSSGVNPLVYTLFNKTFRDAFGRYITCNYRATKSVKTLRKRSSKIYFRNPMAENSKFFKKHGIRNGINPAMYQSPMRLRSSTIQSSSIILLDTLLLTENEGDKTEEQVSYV

[4] = biological target: 5-hydroxytryptamine receptor 2A (Homo sapiens, UniProt P28223); test: Agonist activity at 5HT2A receptor (unknown origin) expressed in HEK293 cells co-expressing Gq assessed as induction of calcium mobilization measured at 1 sec interval for 60 secs by Fluo-4 calcium dye based FLIPR assay; format: cell-based; details: hek293, 1 min
Sequence of 5-hydroxytryptamine receptor 2A (P28223 whole entry): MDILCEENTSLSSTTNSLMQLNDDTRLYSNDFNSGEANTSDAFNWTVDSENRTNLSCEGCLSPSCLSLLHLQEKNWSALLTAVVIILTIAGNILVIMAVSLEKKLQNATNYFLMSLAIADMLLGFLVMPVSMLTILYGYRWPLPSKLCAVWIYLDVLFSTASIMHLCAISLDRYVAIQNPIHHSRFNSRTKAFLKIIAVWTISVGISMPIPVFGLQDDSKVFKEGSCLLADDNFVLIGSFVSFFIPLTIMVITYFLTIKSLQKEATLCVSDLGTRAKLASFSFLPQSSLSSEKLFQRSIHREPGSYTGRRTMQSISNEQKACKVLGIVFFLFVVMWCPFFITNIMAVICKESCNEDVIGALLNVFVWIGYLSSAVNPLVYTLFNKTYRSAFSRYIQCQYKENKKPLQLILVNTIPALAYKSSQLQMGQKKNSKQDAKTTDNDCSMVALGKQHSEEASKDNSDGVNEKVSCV

D(4) dopamine receptor = biological target: T2, D(4) dopamine receptor (Homo sapiens, UniProt P21917); test: Displacement of [3H]-N-methylspiperone from recombinant human D4 receptor stably expressed in HEK cell membranes measured after 90 mins by microbeta scintillation counting method
T2 sequence (P21917 whole entry): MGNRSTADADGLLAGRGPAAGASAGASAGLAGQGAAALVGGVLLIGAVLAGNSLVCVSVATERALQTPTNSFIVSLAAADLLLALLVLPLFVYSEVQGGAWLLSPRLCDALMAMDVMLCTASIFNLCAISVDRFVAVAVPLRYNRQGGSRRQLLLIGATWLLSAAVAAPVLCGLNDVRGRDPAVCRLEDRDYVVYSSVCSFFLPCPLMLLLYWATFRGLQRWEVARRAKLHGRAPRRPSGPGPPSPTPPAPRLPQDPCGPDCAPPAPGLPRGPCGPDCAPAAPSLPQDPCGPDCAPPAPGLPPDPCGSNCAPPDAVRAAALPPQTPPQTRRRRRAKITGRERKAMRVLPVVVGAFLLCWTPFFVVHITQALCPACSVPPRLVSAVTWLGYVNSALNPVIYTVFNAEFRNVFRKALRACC

[5] = Half life in ICR mouse at 10 mg/kg, po by LC-MS/MS analysis; format: ADME, organism-based; details: in vivo
Outline: (§1)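 Male ICR mice (6-8 weeks, ~25 g) dosed with compound dissolved in saline, 5 mg/kg iv or 10 mg/kg po, nine animals per group. Samples stored at -80 °C; drug quantified by LC-MS/MS.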

[6] = Drug level in ICR mouse plasma at 5 mg/kg, iv measured after 0.5 hrs by LC-MS/MS analysis; format: ADME, organism-based
Outline: (§2)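 Male ICR mice (6-8 weeks, ~25 g) received compound in saline, 5 mg/kg iv or 10 mg/kg po. Brains collected at 0.5 and 2.0 h, saline-washed, weighed, homogenized in cold 50% methanol (1 g:3 mL). Plasma prepared from orbital blood. Samples held at -80 °C; LC-MS/MS quantitation. Brain/plasma ratio calculated from the two concentrations.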

[7] = Oral bioavailability in ICR mouse at 10 mg/kg by LC-MS/MS analysis; format: ADME, organism-based; details: in vivo; outline: as §1
[8] = Drug level in ICR mouse brain at 5 mg/kg, iv measured after 0.5 hrs by LC-MS/MS analysis; format: ADME, organism-based; outline: as §2
[9] = MRT in ICR mouse at 10 mg/kg, po by LC-MS/MS analysis; format: ADME, organism-based; details: in vivo; outline: as §1
[10] = Drug level in ICR mouse plasma at 10 mg/kg, po measured after 0.5 hrs by LC-MS/MS analysis; format: ADME, organism-based; outline: as §2
[11] = Drug level in ICR mouse brain at 5 mg/kg, iv measured after 2 hrs by LC-MS/MS analysis; format: ADME, organism-based; outline: as §2
[12] = MRT in ICR mouse at 5 mg/kg, iv by LC-MS/MS analysis; format: ADME, organism-based; details: in vivo; outline: as §1
[13] = Ratio of drug level in ICR mouse brain to plasma at 5 mg/kg, iv measured after 0.5 hrs by LC-MS/MS analysis; format: ADME, organism-based; details: read-out: BPR; outline: as §2
[14] = Ratio of drug level in ICR mouse brain to plasma at 10 mg/kg, po measured after 2 hrs by LC-MS/MS analysis; format: ADME, organism-based; details: read-out: BPR; outline: as §2
[15] = Ratio of drug level in ICR mouse brain to plasma at 5 mg/kg, iv measured after 2 hrs by LC-MS/MS analysis; format: ADME, organism-based; details: read-out: BPR; outline: as §2
[16] = Cmax in ICR mouse at 10 mg/kg, po by LC-MS/MS analysis; format: ADME, organism-based; set-up: dose 10 mg/kg, route oral; details: in vivo; outline: as §1
[17] = Ratio of drug level in ICR mouse brain to plasma at 10 mg/kg, po measured after 0.5 hrs by LC-MS/MS analysis; format: ADME, organism-based; details: read-out: BPR; outline: as §2
[18] = Drug level in ICR mouse brain at 10 mg/kg, po measured after 2 hrs by LC-MS/MS analysis; format: ADME, organism-based; outline: as §2
[19] = Tmax in ICR mouse at 10 mg/kg, po by LC-MS/MS analysis; format: ADME, organism-based; details: in vivo; outline: as §1
[20] = Drug level in ICR mouse brain at 10 mg/kg, po measured after 0.5 hrs by LC-MS/MS analysis; format: ADME, organism-based; outline: as §2
[21] = Drug level in ICR mouse plasma at 10 mg/kg, po measured after 2 hrs by LC-MS/MS analysis; format: ADME, organism-based; outline: as §2
[22] = AUC (0 to t) in ICR mouse at 5 mg/kg, iv by LC-MS/MS analysis; format: ADME, organism-based; details: in vivo; outline: as §1
[23] = AUC (0 to t) in ICR mouse at 10 mg/kg, po by LC-MS/MS analysis; format: ADME, organism-based; details: in vivo; outline: as §1
[24] = Half life in ICR mouse at 5 mg/kg, iv by LC-MS/MS analysis; format: ADME, organism-based; details: in vivo; outline: as §1
[25] = Drug level in ICR mouse plasma at 5 mg/kg, iv measured after 2 hrs by LC-MS/MS analysis; format: ADME, organism-based; outline: as §2
[26] = Clearance in ICR mouse at 5 mg/kg, iv by LC-MS/MS analysis; format: ADME, organism-based; details: in vivo; outline: as §1
[27] = Volume of distribution at steady state in ICR mouse at 5 mg/kg, iv by LC-MS/MS analysis; format: ADME, organism-based; details: in vivo, read-out: Vdss; outline: as §1

Structure (SMILES) | pKi (D(2) dopamine receptor) | pKi (D(1B) dopamine receptor) | pKi [1] | pKi (D(1A) dopamine receptor) | pIC50 [2] | Activity [3] | Activity [4] | pKi (D(4) dopamine receptor) | half-life [5] | concentration at 0.5 h [6] | bioavailability [7] | concentration at 0.5 h [8] | MRT [9] | concentration at 0.5 h [10] | concentration at 2 h [11] | MRT [12] | Kp at 0.5 h [13] | Kp at 2 h [14] | Kp at 2 h [15] | Cmax [16] | further results
CCCN(CCCCNC(=O)c1ccc(-c2ccccn2)cc1)C[C@H]1C[C@@H]1c1cc(F)ccc1OC.Cl | 5.91 | < 5.30 | 7.30 | 5.97 | 6.07 | Not Active | Active | 6.07 | – | – | – | – | – | – | – | – | – | – | – | – | –
CCCN(CCCCNC(=O)c1ccc(-c2ccccn2)cc1)C[C@@H]1C[C@H]1c1cccc(Cl)c1Cl.Cl | – | < 5.30 | 6.38 | 5.87 | 5.00 | Not Active | Active | 6.17 | 2.12 h | 511 ng/mL | 13% | 980 ng/mL | 2.77 h | 118 ng/mL | 227 ng/mL | 0.808 h | 1.92 | 0.207 | 1.93 | 118 ng/mL | Kp at 0.5 h [17]: 0.23; concentration at 2 h [18]: 9.1 ng/mL; Tmax [19]: 0.5 h; concentration at 0.5 h [20]: 26.7 ng/mL; concentration at 2 h [21]: 44.1 ng/mL; AUC(0-t) [22]: 976 ng·h/mL; AUC(0-t) [23]: 254 ng·h/mL; half-life [24]: 0.576 h; concentration at 2 h [25]: 118 ng/mL; clearance [26]: 84.8 mL/min/kg; Vd [27]: 4.11 L/kg
CCCN(CCCCNC(=O)c1ccc2ccccc2c1)C[C@@H]1C[C@H]1c1cccc(Cl)c1Cl.Cl | 6.17 | < 5.30 | 6.37 | 5.89 | 4.79 | Not Active | Active | 6.09 | 2.08 h | 270 ng/mL | 6.6% | 3420 ng/mL | 2.59 h | 28.4 ng/mL | 913 ng/mL | 2.58 h | 12.7 | 1.61 | 11.1 | 37.3 ng/mL | Kp at 0.5 h [17]: 0.82; concentration at 2 h [18]: 23.2 ng/mL; Tmax [19]: 0.25 h; concentration at 0.5 h [20]: 23.2 ng/mL; concentration at 2 h [21]: 16.4 ng/mL; AUC(0-t) [22]: 616 ng·h/mL; AUC(0-t) [23]: 81.1 ng·h/mL; half-life [24]: 1.51 h; concentration at 2 h [25]: 82.6 ng/mL; clearance [26]: 134 mL/min/kg; Vd [27]: 20.8 L/kg
